Reference: ChEMBL document CHEMBL3871270, “Structural and Biochemical Characterization of the Interaction of Tubulin with Potent Natural Analogues of Podophyllotoxin” (J Nat Prod, 2016)
Active and inactive are the calls of the source. The calls are words filed in the database; no cut-off is given here.

Key:
[1] = Cytotoxicity against human A549 cells assessed as decrease in cell viability after 48 hrs by MTT assay; type: functional, cell-based; details: A549, 48 h
How it was run: (§1)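 A549 lung and A2780 ovarian human carcinoma cells were treated for 48 h, and viability was read by MTT assay. IC50 values are given as mean ± standard error of three independent experiments.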

[2] = Cytotoxicity against human A2780 cells assessed as decrease in cell viability after 48 hrs by MTT assay; type: functional, cell-based; details: A2780, 48 h; how it was run: as §1
[3] = Cell cycle arrest in human A549 cells assessed as accumulation at G2/M phase at 1 uM after 20 hrs by propidium iodide staining based flow cytometry; type: functional
How it was run: (§2)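 A549 cells were grown for 20 h with compound across 20 nM to 25 μM. DMSO was the negative control and paclitaxel (30−50 nM) the positive control. The percentage of cells in each cell-cycle phase was determined from flow cytometry DNA histograms.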

[4] = Cell cycle arrest in human A549 cells assessed as decrease in G1 phase population at 1 uM after 20 hrs by propidium iodide staining based flow cytometry; type: functional; how it was run: as §2
A549 [5] = assay: Binding affinity to alpha-tubulin in human A549 cells assessed as induction of microtubule depolymerization by measuring formation of abnormal type 4 spindles at 1 uM after 24 hrs by immunofluorescence microscopy; type: cell-based
How it was run: (§3)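 A549 cells were exposed to compound or DMSO vehicle for 24 h. They were then stained with DM1A anti-α-tubulin monoclonal antibody for microtubules and Hoechst 33342 for DNA. Cytoplasmic microtubule networks and mitotic spindle morphology, including abnormal type IV ball-shaped spindles, were examined by immunofluorescence microscopy.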

Homo sapiens [6] = species on record: Homo sapiens; assay: Inhibition of 2-methoxy-5-(2,3,4-trimethoxyphenyl)-2,4,6-cycloheptatrien-1-one binding to colchicine binding site of tubulin (unknown origin) at 10 uM by fluorescence assay
How it was run: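 Fluorescence emission spectra were recorded at 350 nm excitation for 10 μM purified tubulin plus 10 μM MTC (a colchicine-site probe), with 10 μM test compound. Reference spectra were MTC with tubulin alone and MTC alone. The result is the percent decrease in MTC fluorescence.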

Homo sapiens [7] = species on record: Homo sapiens; assay: Inhibition of tubulin assembly (unknown origin) assessed as decrease in pelleted microtubules up to 30 uM after 20 mins
How it was run: (§4)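 Purified tubulin was assembled at 30 μM, above its 3.3 μM critical concentration, in the presence of compound. The resulting microtubules were pelleted by mild centrifugation to quantify assembly.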

[8] = Cell cycle arrest in human A549 cells assessed as accumulation at G2/M phase at 100 nM after 20 hrs by propidium iodide staining based flow cytometry; type: functional; how it was run: as §2
[9] = Cell cycle arrest in human A549 cells assessed as decrease in G1 phase population at 100 nM after 20 hrs by propidium iodide staining based flow cytometry; type: functional; how it was run: as §2
Homo sapiens [10] = species on record: Homo sapiens; assay: Inhibition of tubulin assembly (unknown origin) assessed as decrease in pelleted microtubules up to 40 uM after 20 mins; how it was run: as §4
[11] = (§5) Inhibition of 2-methoxy-5-(2,3,4-trimethoxyphenyl)-2,4,6-cycloheptatrien-1-one binding to colchicine binding site of tubulin (unknown origin) by fluorescence spectroscopic analysis; set-up: species or system Homo sapiens
How it was run: (§6)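 Tubulin binding constants (Kb) were obtained from a competition assay against the colchicine-site fluorescent probe MTC, assuming 1:1 stoichiometry.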

Homo sapiens [12] = species on record: Homo sapiens; assay: as §5; how it was run: as §6
A549 [13] = assay: Binding affinity to alpha-tubulin in human A549 cells assessed as induction of microtubule depolymerization by measuring formation of abnormal type 4 spindles at 100 nM after 24 hrs by immunofluorescence microscopy; type: cell-based; how it was run: as §3
Homo sapiens [14] = species on record: Homo sapiens; assay: Binding affinity to tubulin alpha/beta dimer (unknown origin) at 100 uM by STD-NMR method
Homo sapiens [15] = species on record: Homo sapiens; assay: Binding affinity to tubulin alpha/beta dimer (unknown origin) by TR-NOESY NMR spectroscopy
[16] = Cell cycle arrest in human A549 cells assessed as accumulation at G2/M phase at 25 uM after 20 hrs by propidium iodide staining based flow cytometry; type: functional
How it was run: (§7)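 A549 cells grown 20 h with compound across 20 nM to 25 μM; DMSO as negative and paclitaxel (30−50 nM) as positive control; DNA content histograms by flow cytometry give percent of cells in each cell cycle phase.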

[17] = Cell cycle arrest in human A549 cells assessed as decrease in G1 phase population at 25 uM after 20 hrs by propidium iodide staining based flow cytometry; type: functional; how it was run: as §7
A549 [18] = assay: Binding affinity to alpha-tubulin in human A549 cells assessed as induction of microtubule depolymerization by measuring formation of abnormal type 4 spindles at 50 uM after 24 hrs by immunofluorescence microscopy; type: cell-based
How it was run: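 A549 cells exposed 24 h, DMSO vehicle control; microtubules stained with DM1A anti-α-tubulin monoclonal antibody and DNA with Hoechst 33342; cytoplasmic microtubule network and mitotic spindle morphology scored by immunofluorescence microscopy.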

Homo sapiens [19] = species on record: Homo sapiens; assay: Binding affinity to tubulin alpha/beta dimer (unknown origin) at 300 uM by STD-NMR method

Structure (SMILES) | IC50 [1] [nM] | IC50 [2] [nM] | Activity [3] | Activity [4] | Activity (A549 [5]) | inhibition (Homo sapiens [6]) | inhibition (Homo sapiens [7]) | Activity [8] | Activity [9] | inhibition (Homo sapiens [10]) [%] | Kd [11] [nM] | Kb (Homo sapiens [12]) [×10⁵ /M] | Activity (A549 [13]) | Activity (Homo sapiens [14]) | Activity (Homo sapiens [15]) | Activity [16] | Activity [17] | Activity (A549 [18]) | Activity (Homo sapiens [19])
COc1cc(C2=C3C(=O)OC[C@@H]3[C@@H](OC(C)=O)c3cc4c(cc32)OCO4)cc(OC)c1OC | 263 | 587 | Active | Active | Active | 17% | Active | – | – | – | – | – | – | – | – | – | – | – | –
COc1cc([C@@H]2c3cc4c(cc3[C@H](OC(C)=O)[C@H]3COC(=O)[C@H]23)OCO4)cc(OC)c1OC | 25 | 34 | – | – | – | 65% | – | Active | Active | > 80 | 58 | 170 | Active | Active | – | – | – | – | –
COc1ccc([C@@H]2c3cc4c(c(OC)c3C[C@H]3COC(=O)[C@@H]32)OCO4)cc1OC | 33 | 84 | – | – | – | 43% | Active | Active | Active | – | 850 | 11.8 | Active | Active | Active | – | – | – | –
COc1c2c(cc3c1OCO3)[C@@H](c1ccc3c(c1)OCO3)[C@@H]1C(=O)OC[C@@H]1C2 | 8670 | 12900 | – | – | – | Active | – | – | – | – | – | – | – | – | – | Active | Active | Active | –
COc1cc([C@@H]2c3cc4c(cc3[C@H](O)[C@H]3COC(=O)[C@H]23)OCO4)cc(OC)c1OC [PODOFILOX] | 15 | 18 | – | – | – | 68% | – | 70 to 80% | – | > 80 | 54 | 185 | Active | – | – | – | – | – | Active
